Measurements reported in ChEMBL document CHEMBL1275305, “Synthesis and in vitro study of pseudo-peptide thioureas containing α-aminophosphonate moiety as potential antitumor agents” (Eur J Med Chem, 2010).

How the values were obtained:
PC-3 [1] = assay: Antitumor activity against human PC3 cells assessed as growth inhibition at 10 uM after 24 hrs by relative to control; assay type: functional; settings: PC-3, 24 h
Method in brief: (§1)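 MTT growth-inhibition screen: 2.0×10^4 cells per well incubated with test compound for 24 h at 37 °C under 5% CO2. MTT then added, supernatant discarded and DMSO added. Absorbance read at 595 nm. Three separate experiments, each run in triplicate.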

BGC-823 [2] = assay: Antitumor activity against human BGC823 cells assessed as growth inhibition at 10 uM after 24 hrs by relative to control; assay type: functional; settings: BGC-823, 24 h; method in brief: as §1
Bcap37 = assay: Antitumor activity against human Bcap37 cells assessed as growth inhibition at 10 uM after 24 hrs by relative to control; assay type: functional; settings: Bcap37, 24 h; method in brief: as §1
PC-3 [3] = assay: Cytotoxicity against human PC3 cells at 20 uM after 72 hrs by relative to control; assay type: functional; settings: PC-3, 72 h
Method in brief: (§2)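 Cells grown in RPMI 1640 with 10% FBS and plated at 2×10^3 cells/well. Compounds were taken up in DMSO, diluted in medium and given at 1-100 µM for 72 h. Controls received 0.1% DMSO. MTT was read 4 h later as formazan absorbance at 595 nm. % cytotoxicity was blank-corrected against control, IC50 taken at 50% cell survival. Three experiments, each in triplicate.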

PC-3 [4] = assay: Cytotoxicity against human PC3 cells at 5 uM after 72 hrs by relative to control; assay type: functional; settings: PC-3, 72 h; method in brief: as §2
PC-3 [5] = assay: Cytotoxicity against human PC3 cells at 1 uM after 72 hrs by relative to control; assay type: functional; settings: PC-3, 72 h; method in brief: as §2
PC-3 [6] = assay: Cytotoxicity against human PC3 cells at 10 uM after 72 hrs by relative to control; assay type: functional; settings: PC-3, 72 h; method in brief: as §2
PC-3 [7] = assay: Cytotoxicity against human PC3 cells after 72 hrs by MTT assay; assay type: functional, cell-based; settings: PC-3, 72 h; method in brief: as §2
BGC-823 [8] = assay: Cytotoxicity against human BGC823 cells after 72 hrs by MTT assay; assay type: functional, cell-based; settings: BGC-823, 72 h; method in brief: as §2
BGC-823 [9] = assay: Cytotoxicity against human BGC823 cells at 20 uM after 72 hrs by relative to control; assay type: functional; settings: BGC-823, 72 h; method in brief: as §2
BGC-823 [10] = assay: Cytotoxicity against human BGC823 cells at 1 uM after 72 hrs by relative to control; assay type: functional; settings: BGC-823, 72 h; method in brief: as §2
BGC-823 [11] = assay: Cytotoxicity against human BGC823 cells at 10 uM after 72 hrs by relative to control; assay type: functional; settings: BGC-823, 72 h; method in brief: as §2
BGC-823 [12] = assay: Cytotoxicity against human BGC823 cells at 5 uM after 72 hrs by relative to control; assay type: functional; settings: BGC-823, 72 h; method in brief: as §2

SMILES	inhibition at 10 µM (PC-3 [1]) [%]	inhibition at 10 µM (BGC-823 [2]) [%]	inhibition at 10 µM (Bcap37) [%]	also measured
CCCCOP(=O)(OCCCC)C(NC(=S)N[C@@H](Cc1ccccc1)C(=O)NCc1ccccc1F)c1ccccc1 (stereo partly drawn)	22.5	30.1	32.1	–
CCCCOP(=O)(OCCCC)C(NC(=S)N[C@@H](Cc1ccccc1)C(=O)NCc1ccc(F)cc1)c1ccccc1 (stereo partly drawn)	19.7	26.1	48.4	–
CCCCOP(=O)(OCCCC)C(NC(=S)N[C@H](Cc1ccccc1)C(=O)NCc1ccccc1F)c1ccccc1 (stereo partly drawn)	18	30.1	34	–
CCCCOP(=O)(OCCCC)C(NC(=S)N[C@H](Cc1ccccc1)C(=O)NCc1ccc(F)cc1)c1ccccc1 (stereo partly drawn)	33.6	33.2	35.8	–
CCCCOP(=O)(OCCCC)C(NC(=S)N[C@H](Cc1ccccc1)C(=O)NCc1ccccc1)c1ccccc1 (stereo partly drawn)	21.7	22.7	46.6	–
CCOP(=O)(OCC)C(NC(=S)N[C@H](Cc1ccccc1)C(=O)NCc1ccccc1F)c1ccccc1 (stereo partly drawn)	73.1	30.1	70.2	inhibition at 20 µM (PC-3 [3]): 97.2%; inhibition at 5 µM (PC-3 [4]): 45.6%; inhibition at 1 µM (PC-3 [5]): 4.9%; inhibition at 10 µM (PC-3 [6]): 73.1%; IC50 (PC-3 [7]): 6.7 µM
CCCOP(=O)(OCCC)C(NC(=S)N[C@H](Cc1ccccc1)C(=O)NCc1ccccc1F)c1ccccc1 (stereo partly drawn)	30.6	11.1	17.2	–
CCOP(=O)(OCC)C(NC(=S)N[C@@H](Cc1ccccc1)C(=O)NCc1ccccc1)c1ccccc1 (stereo partly drawn)	20.1	18.3	16.9	–
CC(C)OP(=O)(OC(C)C)C(NC(=S)N[C@H](Cc1ccccc1)C(=O)NCc1ccccc1F)c1ccccc1 (stereo partly drawn)	14.3	51.6	27.8	–
CCCOP(=O)(OCCC)C(NC(=S)N[C@@H](Cc1ccccc1)C(=O)NCc1ccccc1)c1ccccc1 (stereo partly drawn)	33.5	35.7	35.4	–
CCOP(=O)(OCC)C(NC(=S)N[C@H](Cc1ccccc1)C(=O)NCc1ccc(F)cc1)c1ccccc1 (stereo partly drawn)	32.4	44.5	34	–
CC(C)OP(=O)(OC(C)C)C(NC(=S)N[C@@H](Cc1ccccc1)C(=O)NCc1ccccc1)c1ccccc1 (stereo partly drawn)	50.1	27.9	24.4	inhibition at 20 µM (PC-3 [3]): 50.1%; inhibition at 5 µM (PC-3 [4]): 12.8%; inhibition at 1 µM (PC-3 [5]): 2.7%; inhibition at 10 µM (PC-3 [6]): 21.8%; IC50 (PC-3 [7]): 19.5 µM
CCCOP(=O)(OCCC)C(NC(=S)N[C@H](Cc1ccccc1)C(=O)NCc1ccc(F)cc1)c1ccccc1 (stereo partly drawn)	30.6	53.9	12.6	–
CCCCOP(=O)(OCCCC)C(NC(=S)N[C@@H](Cc1ccccc1)C(=O)NCc1ccccc1)c1ccccc1 (stereo partly drawn)	22.8	21.1	34.5	–
CC(C)OP(=O)(OC(C)C)C(NC(=S)N[C@H](Cc1ccccc1)C(=O)NCc1ccc(F)cc1)c1ccccc1 (stereo partly drawn)	34.8	20.8	27	–
CCOP(=O)(OCC)C(NC(=S)N[C@@H](Cc1ccccc1)C(=O)NCc1ccccc1F)c1ccccc1 (stereo partly drawn)	19.3	30.1	25.9	–
CCCOP(=O)(OCCC)C(NC(=S)N[C@@H](Cc1ccccc1)C(=O)NCc1ccccc1F)c1ccccc1 (stereo partly drawn)	18.1	11.1	44.7	–
CC(C)OP(=O)(OC(C)C)C(NC(=S)N[C@@H](Cc1ccccc1)C(=O)NCc1ccccc1F)c1ccccc1 (stereo partly drawn)	26.8	47.9	44.4	–
CCOP(=O)(OCC)C(NC(=S)N[C@@H](Cc1ccccc1)C(=O)NCc1ccc(F)cc1)c1ccccc1 (stereo partly drawn)	27.9	22.9	26.1	–
CCCOP(=O)(OCCC)C(NC(=S)N[C@@H](Cc1ccccc1)C(=O)NCc1ccc(F)cc1)c1ccccc1 (stereo partly drawn)	56.7	21	24	inhibition at 20 µM (PC-3 [3]): 51.2%; inhibition at 5 µM (PC-3 [4]): 19.8%; inhibition at 1 µM (PC-3 [5]): 18.1%; inhibition at 10 µM (PC-3 [6]): 28%; IC50 (PC-3 [7]): 22.1 µM
CC(C)OP(=O)(OC(C)C)C(NC(=S)N[C@@H](Cc1ccccc1)C(=O)NCc1ccc(F)cc1)c1ccccc1 (stereo partly drawn)	58.6	89.1	53.1	inhibition at 20 µM (PC-3 [3]): 66.7%; IC50 (BGC-823 [8]): 4.7 µM; inhibition at 5 µM (PC-3 [4]): 17.3%; inhibition at 1 µM (PC-3 [5]): 15.8%; inhibition at 10 µM (PC-3 [6]): 31.4%; inhibition at 20 µM (BGC-823 [9]): 100%; inhibition at 1 µM (BGC-823 [10]): 30.6%; inhibition at 10 µM (BGC-823 [11]): 89.1%; inhibition at 5 µM (BGC-823 [12]): 70.1%; IC50 (PC-3 [7]): 17.2 µM
CCOP(=O)(OCC)C(NC(=S)N[C@H](Cc1ccccc1)C(=O)NCc1ccccc1)c1ccccc1 (stereo partly drawn)	56.9	55.7	52.3	inhibition at 20 µM (PC-3 [3]): 73.8%; inhibition at 5 µM (PC-3 [4]): 21.2%; inhibition at 1 µM (PC-3 [5]): 10.4%; inhibition at 10 µM (PC-3 [6]): 56.9%; IC50 (PC-3 [7]): 11.2 µM
CCCOP(=O)(OCCC)C(NC(=S)N[C@H](Cc1ccccc1)C(=O)NCc1ccccc1)c1ccccc1 (stereo partly drawn)	30.8	24.4	49.1	–
CC(C)OP(=O)(OC(C)C)C(NC(=S)N[C@H](Cc1ccccc1)C(=O)NCc1ccccc1)c1ccccc1 (stereo partly drawn)	30.5	29	22.9	–
COc1cccc2c1C(=O)c1c(O)c3c(c(O)c1C2=O)C[C@@](O)(C(=O)CO)C[C@@H]3O[C@H]1C[C@H](N)[C@H](O)[C@H](C)O1 [DOXORUBICIN]	–	93.8	–	inhibition at 20 µM (PC-3 [3]): 100%; inhibition at 5 µM (PC-3 [4]): 89.4%; inhibition at 1 µM (PC-3 [5]): 36.4%; inhibition at 10 µM (PC-3 [6]): 98%; IC50 (PC-3 [7]): 3.3 µM
